# Shown are actives, neighbours in structure and some others; about 3.6% of the full set was active somewhere.
# NadD block = inhibitors of S. aureus NadD, primary screen, biochemical, colorimetric, uHTS | Nicotinate-nucleotide adenylyltransferase NadD (Staphylococcus aureus N315) | purified NadD enzyme, colorimetric absorbance read-out | AID 602399, 2012 | inhibition, % at 20 µM | actives 0.78% (n = 360,000); in the data active = inhibition above about 26%
# GRIN3A LBD mod = binders of NR3A ligand-binding domain, primary screen, biophysical, differential scanning fluorimetry, uHTS | Glutamate receptor ionotropic, NMDA 3A (GRIN3A) ligand-binding domain | NR3A LBD differential scanning fluorimetry, Tm shift; 0% = protein alone, 100% = glycine-bound protein | Tm shift relative to glycine control, % at 25 µM | actives 2.5% (n = 340,000) | AID 1259313, 2017;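 active = melting temperature shift of at least 10% of the positive control shift, at one fixed dose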
# UCH37 inh = inhibitors of human UCH37 deubiquitinase, primary screen, biochemical, Ub-AMC cleavage, fluorescence; actives 0.33% (n = 330,000); inhibition, % (no concentration beside the values); Ubiquitin carboxyl-terminal hydrolase isozyme L5 (Homo sapiens), Q9Y5K5; purified proteasome/UCH37;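 active = mean inhibition over replicate wells above about 20%, limit read from the data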;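 also: 0% = compound-free wells with enzyme and 100% = wells lacking proteasome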
#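 Test system – human UCH37 enzyme supplied as purified proteasome complex · Incubation – 30 min preincubation with enzyme, 25 min cleavage at room temperature · Detection – AMC fluorescence from Ub-AMC cleavage, excitation 355 nm, emission 460 nm · Benchmarks – no-proteasome wells (full inhibition) and compound-free wells (no inhibition)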
# ATG4B inhibitor = ATG4B protease inhibitors, primary screen, biochemical, fluorescence, uHTS | inhibition, % at 8.33 µM | actives 0.51% (n = 340,000) | ATG4B cleavage of LC3-PLA2, NBD-HPC fluorescence, 1 h; in the data active = inhibition above about 40%
# Target sequence (Q9Y4P1 whole entry, looked up): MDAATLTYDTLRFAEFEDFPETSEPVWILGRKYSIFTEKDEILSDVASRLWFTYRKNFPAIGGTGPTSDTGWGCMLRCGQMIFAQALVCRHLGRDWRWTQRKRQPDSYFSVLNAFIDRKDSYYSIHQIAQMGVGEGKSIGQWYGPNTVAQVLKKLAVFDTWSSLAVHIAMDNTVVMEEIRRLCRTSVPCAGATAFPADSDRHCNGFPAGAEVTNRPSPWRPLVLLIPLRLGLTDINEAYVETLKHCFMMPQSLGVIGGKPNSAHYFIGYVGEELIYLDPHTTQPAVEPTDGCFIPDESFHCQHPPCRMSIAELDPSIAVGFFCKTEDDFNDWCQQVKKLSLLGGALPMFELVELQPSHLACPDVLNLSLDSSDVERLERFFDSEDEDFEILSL
# SENP1 FRET inh = human SENP1 catalytic domain inhibitors, primary screen, biochemical, FRET, uHTS. Sentrin-specific protease 1 (Homo sapiens), Q9P0U3. recombinant SENP1 catalytic domain, CyPet-SUMO1-YPet FRET cleavage. inhibition, % at 10 µM. actives 0.21% (n = 360,000);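 active = inhibition at least 30% at 10 µM, raw YFP signal under a set limit, fluorescence ratio 0.5 to 1.5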;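 also: 0% = enzyme with DMSO and 100% = no enzyme wells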
# Target sequence (Q9P0U3 419-644 limits assumed): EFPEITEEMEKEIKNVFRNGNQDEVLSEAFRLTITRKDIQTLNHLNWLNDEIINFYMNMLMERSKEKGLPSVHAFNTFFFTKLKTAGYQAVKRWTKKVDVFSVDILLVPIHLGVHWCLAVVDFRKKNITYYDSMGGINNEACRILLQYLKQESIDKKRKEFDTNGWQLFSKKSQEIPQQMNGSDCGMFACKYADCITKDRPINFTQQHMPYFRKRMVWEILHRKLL
#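 Assay system – human recombinant His6-tagged SENP1 catalytic domain enzyme · Input – SENP1 enzyme, 20 pM final · Buffer or medium – Tris pH 8 buffer plus EDTA, NaCl, BME, BSA, NP40, catalase · Schedule – 50 min reaction at room temperature · Technique – FRET read of cyan and yellow fluorescence · Control set – no-enzyme wells low, DMSO-plus-enzyme wells high control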
# NadD inh conf = inhibitors of S. aureus NadD, confirmation, biochemical, colorimetric, single concentration; shares compounds with NadD block; purified S. aureus NadD, colorimetric enzyme assay; actives 13% (n = 2,000); AID 624309, 2012; inhibition, % at 20 µM; in the data active = inhibition mostly above about 42%, no sharp cut-off; inactive = mostly below about 42%
# The depositor's hits bear a star; i = inactive; . = not tested or not shown.
SMILES,NadD block,GRIN3A LBD mod,UCH37 inh,ATG4B inhibitor,SENP1 FRET inh,NadD inh conf
COC(=O)c1c(NC(=O)C2SC(=NC3CCCCC3)C(C(N)=O)=C2N)sc2c1CCCC2 (configuration not stated),38*,4,-15,6,-16,7
Cc1ccc(-c2cc(C(F)F)n3ncc(C(=O)Nc4ccc(S(=O)(=O)Nc5ccccc5C)cc4)c3n2)cc1,36*,0,-12,9,-29,1
COc1ccc(-c2noc(-c3cccnc3)n2)cc1OC,-1,-1,5,-6,-14,.
S=C(Nc1ccccc1Oc1ccccc1)NC1CCCC1,-3,-1,-1,24,1,.
C=CCON=C(C)c1c(O)c(C)c(-c2ccccc2)n(-c2ccccc2)c1=O,.,.,-1,.,.,.
NC(=S)N/N=C/c1ccc(-c2cc(Cl)ccc2Cl)o1,43*,-26,.,16,-19,26
O=C(Nc1ccc(Cl)cc1)Nc1ccc(N2CCCC2)c(S(=O)(=O)Nc2ccccc2Cl)c1,33*,32*,1,-5,-2,22
CC1CCN(N=Nc2nc3c([nH]2)c(=O)n(C)c(=O)n3C)CC1,-2,4,17,-4,3,.
O=C(CN1CCc2ccccc21)Nc1ccc2c(c1)OCO2,56*,-1,1,2,-7,8
CC(C)(C)c1cc(NC(=O)Nc2ccc(Cl)cc2Cl)no1,-5,8,-3,-1,0,.
CC(C)(C)OC(=O)[C@H](Cc1ccccc1)NC(=O)c1nc[nH]c1C(=O)N[C@@H](Cc1ccccc1)C(=O)OC(C)(C)C,4,-25,1,-4,2,.
Nc1cccc2c(=O)c3ccccc3[nH]c12,29*,2,4,-12,-29,-3
COc1ccc(COc2cc(-c3cccc(OC)c3)nc3ccc(NC(=O)c4ccccc4)cc23)cc1,32*,0,-2,-9,0,9
CCOc1cc(NC(=O)c2ccco2)c(OCC)cc1NC(=O)c1ccco1,1,1,-139,-5,-62,.
O=C1C=CC(=O)N1N(c1ccccc1)c1ccccc1,-5,1,7,0,2,.
COc1ccc(S(=O)(=O)N(CC(=O)NN=Cc2cccs2)c2ccc(C)cc2)cc1OC,.,.,9,.,.,.
O=C(Nc1ccc2nc(-c3ccco3)c(-c3ccco3)nc2c1)N1CCN(c2ccccn2)CC1,49*,-5,-7,1,-27,49*
Clc1ccc2nc(-c3ccco3)c(Cc3ccsc3)n2c1,34*,.,.,.,-1,18
Cc1cccc(NC(=O)c2cc(NC(=O)c3ccccc3)ccc2N2CCCCC2)c1,32*,-5,-49,-3,0,20
CC1(C)Cc2ccccc2C(C(=NO)C(N)=O)=N1,.,.,4,.,.,.
COC(=O)c1cccc(NC(=S)Nc2ccccc2Cl)c1,-1,-1,0,0,1,.
CC1=Nc2nc(N3CCCCC3)c(C#N)c3c4c(nc(c23)N1)N(c1ccc(C(C)C)cc1)C(=O)C4,63*,0,-7,0,-46,12
Cc1cccc(NC(=O)c2nc[nH]c2C(=O)Nc2ccccc2[N+](=O)[O-])c1,31*,0,10,5,3,3
Cc1cc(C)c2cc(CN(Cc3ccc4c(c3)OCO4)Cc3nnnn3Cc3ccco3)c(=O)[nH]c2c1,37*,-1,-1,-3,-10,10
CCC1CCCC1=NNC(=O)c1ccccc1Cl (configuration not stated),.,.,6,.,.,.
SMILES,NadD block,GRIN3A LBD mod,UCH37 inh,ATG4B inhibitor,SENP1 FRET inh,NadD inh conf
O=C(O)c1cc(-c2ccc(C=NN3C(=O)C4C5C=CC(CC5)C4C3=O)o2)ccc1Cl (configuration not stated),.,.,16,.,.,.
NC(=O)[C@H]1CC2(CC(c3cccc(NC(=O)COc4ccc(Cl)cc4)c3)=NO2)CN1C(=O)CC(c1ccccc1)c1ccccc1 (some centres not stated),37*,-16,-1,-17,0,50*
COc1ccccc1[C@H]1C(c2ccccc2)=NN(c2ccccc2)[C@@H]1CO,-2,2,i,-2,-25,.
O=C(NN=Cc1cccc(O)c1)NN=Cc1cccc(O)c1,.,.,4,.,.,.
FC(F)(F)c1ccccc1Cc1c(-c2ccco2)nc2ccc(Br)cn12,37*,.,.,.,1,11
Cc1cc(C)c2c(n1)sc1c(=O)[nH]c(SCc3ccccc3)nc12,29*,-1,-10,6,2,13
Nc1nonc1-n1nnc(C(=O)N/N=C/c2ccccc2)c1CN1CCc2ccccc21,61*,1,.,-18,-9,43
Cc1ccc2nc3sc(C(=O)N4CCOCC4)c(N)c3cc2c1,1,-1,3,-9,-3,.
O=S1(=O)N=C(N(CCO)N=Cc2ccccc2F)c2ccccc21,.,.,6,.,.,.
CCCC(=O)Nc1nc2ccc(C(=O)OCC)cc2s1,3,-1,-2,-12,-11,.
Cc1nc2ccc(NS(=O)(=O)c3ccc4c(c3)OCCO4)cc2s1,-6,1,0,-7,1,.
O=C(Cc1ccc(Cl)cc1)Nc1ncc([N+](=O)[O-])s1,-4,-7,1,-4,-8,.
COc1ccccc1NS(=O)(=O)c1cccc(C(=O)NN=Cc2cn(-c3ccccc3)nc2-c2ccccc2)c1,.,.,-16,.,.,.
Cc1cc(C)nc(NC(=NCCc2c[nH]c3ccccc23)NC(=O)Nc2cccc([N+](=O)[O-])c2)n1,49*,-12,0,-9,-1,8
COc1cc(OC)cc(C(=O)NN=Cc2ccc(OC)c(COc3ccc(F)cc3)c2)c1,.,.,4,.,.,.
O=C(/C=C/c1ccco1)Oc1cc(Br)cc(/C=N/NC(=O)c2ccccc2O)c1,38*,11*,.,27,-26,36
O=C1N/C(=N\N=C\c2ccc3ncccc3c2)SC1Cc1ccc(SC(F)F)cc1 (configuration not stated),33*,6,.,-9,-1,10
Cc1cc(C(=O)NN=C2CCCC(=O)C2)c2ccccc2n1,.,.,4,.,.,.
Cc1ccc(NC(=O)c2ccccc2O)cc1,-1,-6,0,5,-3,.
O=C(Cn1nc(-c2ccccc2)ccc1=O)Nc1ccc(N2CCN(C(=O)c3cccs3)CC2)cc1,29*,-2,5,-15,0,6
CCN(CC)CCOC(=O)c1ccc(N/C=C(/C#N)c2nc(-c3ccc(OC)cc3)cs2)cc1,32*,-4,7,-21,-11,-8
